The values that follow come from PubChem BioAssay.

A short description of assay [1]: inhibitors of TNFa-induced NFkB p65 translocation, primary screen, imaging, HUVEC, MLSMR starter and 10KST1 sets (AID 438;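 active = inhibition above 20% together with a positive visual image hit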;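 note: compound added about 3h40 before a 20 min TNFalpha stimulation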;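 for inhibition: signal is the nuclear over cytoplasmic p65 intensity ratio per well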). To be noted: HUVEC TNFa-induced p65 nuclear translocation; cell count: measured here: nuclei count (cytotoxicity indicator), at 2.08 µM; inhibition: at 2 µM, stronger effect = higher value, 0% TNFa-plus-vehicle, 100% no-TNFa wells.
Assay [2] is described as follows: reduction of polyQ htt aggregates in cells – imaging, exon1htt(103Q)mCFP cells, high-content imaging, primary screen (AID 483;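 active = visual image review flags a hit and inhibition of aggregation exceeds 20%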;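 note: compound exposure lasted 3 days before fixation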;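 for nuclei count: percent of the per-plate median nuclei count of sample wells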). The following applies: exon1htt(103Q)mCFP cell line, aggregate imaging, at 2 µM; inhibition of aggregation: stronger effect = higher value; nuclei count: measured here: cell count, toxicity.
The nature of assay [3]: endothelial E-selectin expression blockers – imaging, HUVEC, immunofluorescence, MLSMR starter and 10KST1 sets, primary screen (AID 487;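 active = visually confirmed hit in the image check and inhibition above 20%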;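 for inhibition: signal is fraction of cell area covered by stained E-selectin grains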;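 for nuclei count: 100% = median nuclei count of all wells on the same plate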). The following applies: HUVEC TNFalpha-induced E-selectin immunofluorescence imaging, at 2 µM; inhibition: stronger effect = higher value; nuclei count: measured here: cell number, toxicity.
The target in assay [4] is Voltage-gated potassium channel subunit beta-2 (Rattus norvegicus) (UniProt P62483). The assay can be described thus: inhibitors of rat Kvbeta2 reductase activity – biochemical, NADPH fluorescence, primary screen (AID 622;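 active = fluorescence slope higher than the sample average by over 3 SD, cut at about -0.22 in these data, passing the limit was not always enough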;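 note: slope of raw intensity against log time taken from 70 to 1610 s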). To be noted: recombinant KvBeta, 4-cyanobenzaldehyde reduction, at 10 µM, stronger effect = higher value.
Assay [5] shares this target. The assay can be described thus: enhancers of rat Kvbeta2 NADPH turnover – biochemical, NADPH fluorescence, primary screen (AID 623;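 active = NADPH fluorescence slope more negative than the mean of all samples by about 3 SD, 99.7% confidence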;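 note: fluorescence intensity change per second fitted from 20 to 320 s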). The following applies: Recombinant KvBeta, NADPH fluorescence decrease slope, 10 min; at 10 µM; stronger effect = lower value.
In assay [6] the target is Muscarinic acetylcholine receptor M4 (Homo sapiens) (UniProt P08173). Briefly: M4-linked GIRK flux change, two-sided – cell-based, HEK293 M4/GIRK, thallium flux, BTC-AM, M4 allosteric agonist project, primary screen (AID 625).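 Note: thallium influx through GIRK channels coupled to M4 in HEK293 cells with BTC-AM dye.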 To be noted: at 10 µM, actives lie on both sides. The gist of the method:
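Assay system: HEK293 cells with M4 receptor and GIRK channels / Controls: carbachol and DMSO controls / Schedule: 1 h dye loading, 2 min kinetic read / Technique: kinetic fluorescence with BTC-AM dye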

Assay [7] in a line: blockers of RIG-like receptor reporter activation – cell-based, Sendai virus stimulus, luciferase, 10K MLSCN set, TLR/RLR signaling modifier project, primary screen (AID 602276;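 active = inhibition at or above 50% at 10 µM; inactive = inhibition below 50%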;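 note: firefly luciferase from ISG56 promoter only with Renilla not read in this screen; 0% = Sendai virus plus DMSO and 100% = medium plus DMSO without virus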). The following applies: HEK293 RL24 IRF3 luciferase reporter, at 10 µM, stronger effect = higher value.
The nature of assay [8]: TLR3 IRF3 reporter activation blockers – cell-based, poly I:C stimulus, luciferase, 10K MLSCN set, primary screen (AID 602277;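 active = inhibition of the reporter signal at or above 50%; inactive = inhibition below 50%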). The following applies: HEK293-TLR3 RL24 IRF3 luciferase reporter, at 10 µM, stronger effect = higher value. On the technique in general: Reporter assays use an easily measured gene product as a stand-in for the process of interest.

Active and inactive are the calls of the source.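 Rule for the calls, unless noted: active = fluorescence slope after compound addition differing from the mean of all tested samples at 99.7% confidence, mostly higher but some lower; inactive = the rest.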

Muscarinic acetylcholine receptor M4 (Homo sapiens), sequence (P08173 whole entry, looked up): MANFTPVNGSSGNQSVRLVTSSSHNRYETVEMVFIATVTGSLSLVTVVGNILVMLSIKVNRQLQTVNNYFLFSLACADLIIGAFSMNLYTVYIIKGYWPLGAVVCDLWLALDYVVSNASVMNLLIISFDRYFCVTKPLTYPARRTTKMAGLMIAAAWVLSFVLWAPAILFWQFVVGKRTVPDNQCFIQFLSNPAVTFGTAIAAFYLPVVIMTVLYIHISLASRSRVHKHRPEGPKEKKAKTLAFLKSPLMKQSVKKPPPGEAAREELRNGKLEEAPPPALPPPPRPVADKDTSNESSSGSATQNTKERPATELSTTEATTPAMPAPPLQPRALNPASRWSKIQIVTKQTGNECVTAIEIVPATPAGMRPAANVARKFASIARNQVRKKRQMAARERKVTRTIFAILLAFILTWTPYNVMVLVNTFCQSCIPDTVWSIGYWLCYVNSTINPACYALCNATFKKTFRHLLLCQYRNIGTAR
Voltage-gated potassium channel subunit beta-2 (Rattus norvegicus), sequence (P62483 whole entry, looked up): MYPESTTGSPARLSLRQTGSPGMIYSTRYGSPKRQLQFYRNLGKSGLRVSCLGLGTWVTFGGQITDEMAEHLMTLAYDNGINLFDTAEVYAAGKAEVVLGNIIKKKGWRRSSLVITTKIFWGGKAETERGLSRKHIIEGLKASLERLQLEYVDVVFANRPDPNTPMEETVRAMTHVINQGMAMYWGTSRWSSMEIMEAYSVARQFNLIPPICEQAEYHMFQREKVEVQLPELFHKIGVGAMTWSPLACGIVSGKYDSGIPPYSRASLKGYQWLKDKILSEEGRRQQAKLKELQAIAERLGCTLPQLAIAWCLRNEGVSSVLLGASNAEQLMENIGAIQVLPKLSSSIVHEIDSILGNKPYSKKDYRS

Consider `Cc1cc(C(=O)Nc2cccc(O)c2)c(C)o1`, for which the cell count in assay [1] stood at 477. Further, the inhibition (commonly the drop in the measured response relative to a control, in per cent) in assay [1] is 9.9% (inactive); in assay [3] it was -76.5% (inactive); in assay [7] it was 0.52% (inactive); in assay [8], -20.8% (inactive). In addition, the inhibition of aggregation in assay [2] was 2.6% (inactive). The values for the nuclei count in assay [2] and in assay [3] were 78.5% and 112%, respectively. Moreover, the fluorescence slope in assay [4] is -0.566 (inactive); in assay [6], 0.00709 (inactive). In assay [5], the NADPH fluorescence slope was -5.1e-05 (inactive).
Consider `COC(=O)CN(c1ccc(F)cc1)S(=O)(=O)c1ccccc1`, for which the cell count in assay [1] amounted to 329. In addition, the inhibition in assay [1] was 1.8% (inactive); in assay [3] it was -92.2% (inactive); in assay [7] it was 6.05% (inactive); in assay [8], -8.76% (inactive). Moreover, the inhibition of aggregation in assay [2] is -0.2% (inactive). For the same molecule, the nuclei count in assay [2] is 86.5%; in assay [3] it was 95.6%. For the same molecule, the fluorescence slope was -0.527 (inactive) in assay [4] and 0.00367 (inactive) in assay [6]. The NADPH fluorescence slope in assay [5] was -0.000183 (inactive).
`CCCCC(c1nnnn1CS(=O)(=O)c1ccc(C)cc1)N1CCN(c2ccccc2)CC1` (stereo not drawn): the cell count in assay [1] was determined as 370. Further, the inhibition in assay [1] is 6.6% (inactive); in assay [3], -47.5% (inactive); in assay [7], 32% (inactive); in assay [8] it was 16.2% (inactive). For the same molecule, the inhibition of aggregation in assay [2] is -10.3% (inactive). In addition, the values for the nuclei count in assay [2] and in assay [3] were 100% and 102%, respectively. For the same molecule, the results for the fluorescence slope in assay [4] and in assay [6] were -0.46 (inactive) and 0.00637 (inactive), respectively. The NADPH fluorescence slope in assay [5] was -2.8e-05 (inactive).
Regarding `CCCn1cc(SCC(=O)NCc2ccco2)c2ccccc21`, the cell count in assay [1] was determined as 679. The inhibition is -25.2% (inactive) in assay [1], 20% (inactive) in assay [3], 13% (inactive) in assay [7] and 5.85% (inactive) in assay [8]. Also, in assay [2], the inhibition of aggregation is -35.4% (inactive). Moreover, the figures for the nuclei count in assay [2] and in assay [3] were 124% and 100%, respectively. Further, the fluorescence slope in assay [4] is -0.521 (inactive); in assay [6], 0.00408 (inactive). In addition, the NADPH fluorescence slope in assay [5] was 9.7e-06 (inactive).
Take `O=c1c2ccccc2nc(-c2cccc(Cl)c2)n1O`: the cell count in assay [1] was found to be 333. Besides, the inhibition was 11.6% (inactive) in assay [1], -4.3% (inactive) in assay [3], 17.4% (inactive) in assay [7] and 6.85% (inactive) in assay [8]. The inhibition of aggregation in assay [2] was 0.5% (inactive). The nuclei count turned out to be 102% in assay [2] and 112% in assay [3]. The fluorescence slope is -0.453 (inactive) in assay [4] and 0.0197 (active) in assay [6]. Further, the NADPH fluorescence slope in assay [5] was -3.1e-05 (inactive).
Regarding `O=C(CCC(=O)N1CCN(S(=O)(=O)c2ccccc2)CC1)c1cccs1`, the cell count in assay [1] was determined as 633. Further, the inhibition in assay [1] was -1.3% (inactive); in assay [3], -176% (inactive); in assay [7], -5.43% (inactive); in assay [8], -3.56% (inactive). The inhibition of aggregation in assay [2] is -22.1% (inactive). Also, the results for the nuclei count in assay [2] and in assay [3] were 102% and 153%, respectively. Further, the fluorescence slope in assay [4] is -0.568 (inactive); in assay [6], 0.00592 (inactive). In addition, in assay [5], the NADPH fluorescence slope is -7e-05 (inactive).
`Cc1ccc2[nH]c(=O)c(CN(CCc3ccccc3)Cc3nnnn3CC3CCCO3)cc2c1` (stereo not drawn): the cell count in assay [1] stood at 676. Moreover, the inhibition in assay [1] was -10.2% (inactive); in assay [3], 75.6% (active); in assay [7], -7.83% (inactive); in assay [8], -6.03% (inactive). The inhibition of aggregation in assay [2] was 0.9% (inactive). For the same molecule, the nuclei count in assay [2] amounted to 105%; in assay [3] it was 112%. Moreover, the fluorescence slope in assay [4] was -0.498 (inactive); in assay [6], 0.00636 (inactive). Also, in assay [5], the NADPH fluorescence slope is -7e-06 (inactive).
For the molecule `COc1ccc(CNC(=O)Cn2nc(C(F)(F)F)c3c2CCC3)cc1`, the cell count in assay [1] amounted to 620. Moreover, the inhibition is -13.3% (inactive) in assay [1], -56.6% (inactive) in assay [3], 6.68% (inactive) in assay [7] and 19.7% (inactive) in assay [8]. Moreover, the inhibition of aggregation in assay [2] is -8% (inactive). For the same molecule, the nuclei count in assay [2] was 103%; in assay [3], 116%. In addition, the figures for the fluorescence slope in assay [4] and in assay [6] were -0.396 (inactive) and 0.00662 (inactive), respectively. Further, the NADPH fluorescence slope in assay [5] is -9.3e-05 (inactive).
For `O=C(NCc1ccc(F)cc1)c1cc(-c2ccco2)on1`, in assay [1], the cell count amounted to 330. Besides, the inhibition in assay [1] is -17.6% (inactive); in assay [3], 29.3% (inactive); in assay [7], -17.1% (inactive); in assay [8], -42.6% (inactive). Further, the inhibition of aggregation in assay [2] is 18.1% (inactive). Also, the nuclei count came out at 92% in assay [2] and 102% in assay [3]. For the same molecule, the fluorescence slope was -0.46 (inactive) in assay [4] and 0.00521 (inactive) in assay [6]. Further, the NADPH fluorescence slope in assay [5] was -5.1e-05 (inactive).
`CCOC(=O)N1CCC(N(C(=O)Nc2ccc(Cl)c(Cl)c2)C(C)CC)CC1` (stereo not drawn): the cell count in assay [1] was found to be 346. In addition, the inhibition was -3.2% (inactive) in assay [1], -44% (inactive) in assay [3], 8.19% (inactive) in assay [7] and -18.2% (inactive) in assay [8]. The inhibition of aggregation in assay [2] was 4.4% (inactive). Moreover, the nuclei count is 120% in assay [2] and 118% in assay [3]. Also, the results for the fluorescence slope in assay [4] and in assay [6] were -0.489 (inactive) and 0.00507 (inactive), respectively. For the same molecule, in assay [5], the NADPH fluorescence slope was -7.4e-06 (inactive).
Take `CCn1c(=O)n(CC(=O)Nc2cc(OC)ccc2OC)c(=O)c2ccccc21`: in assay [1], the cell count amounted to 696. The inhibition was -1.6% (inactive) in assay [1], -1.5% (inactive) in assay [3], 24.5% (inactive) in assay [7] and 23.2% (inactive) in assay [8]. For the same molecule, the inhibition of aggregation in assay [2] was 17.9% (inactive). Further, the nuclei count in assay [2] amounted to 63.6%; in assay [3] it was 99.5%. The values for the fluorescence slope in assay [4] and in assay [6] were -0.564 (inactive) and 0.00496 (inactive), respectively. For the same molecule, the NADPH fluorescence slope in assay [5] was -5.4e-05 (inactive).
For the molecule `O=c1[nH]c2cccnc2n1Cc1ccco1`, the cell count in assay [1] came out at 325. Moreover, the inhibition is -4.2% (inactive) in assay [1], -5.2% (inactive) in assay [3], 7.81% (inactive) in assay [7] and 6.25% (inactive) in assay [8]. Moreover, the inhibition of aggregation in assay [2] was -15% (inactive). Besides, the nuclei count in assay [2] was found to be 114%; in assay [3], 119%. The fluorescence slope was -0.323 (inactive) in assay [4] and 0.0064 (inactive) in assay [6]. In assay [5], the NADPH fluorescence slope is -4.8e-05 (inactive).
Consider `CCC(=O)/C=C1\Sc2ccc(OC)cc2N1CCO`, for which the cell count in assay [1] was found to be 626. The inhibition was 2.4% (inactive) in assay [1], -28.2% (inactive) in assay [3], 21.2% (inactive) in assay [7] and 9.17% (inactive) in assay [8]. Besides, the inhibition of aggregation in assay [2] was -1.7% (inactive). Also, the nuclei count is 93.6% in assay [2] and 85.1% in assay [3]. For the same molecule, the fluorescence slope in assay [4] was -0.577 (inactive); in assay [6], 0.0067 (inactive). In addition, in assay [5], the NADPH fluorescence slope was -3.8e-05 (inactive).
